Tests used:
[1] = folding enthalpy; higher = less favourable; fluorescence melt of hairpins on a sequencing array, two-state fit; conditions: sodium 0.088 M
Procedure, shortened: (§1)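 On a sequenced MiSeq flow cell, library hairpins with annealed Cy3 and quencher oligos were imaged for Cy3 fluorescence in 2.5 °C steps up to 60 °C, in 50 mM Na-HEPES pH 8.0, 25 mM NaCl. Normalisation used pre-quench Cy3 and control constructs. Bootstrapped two-state fits gave melting temperature and folding enthalpy, combined by inverse variance across four replicates and with fitted temperatures raised by 9.35 °C to match UV melts.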

[2] = melting temperature; fluorescence melt of hairpins on a sequencing array, two-state fit, raised by 9.35 °C to match UV melts; conditions: sodium 0.088 M
Procedure, shortened: as §1

GCGGTTGCCCGC ((((....))))
folding enthalpy [1]: -14.9 kcal/mol
Tm [2]: 62 °C

GAAACACGAAAGTGGTTC (((.(((....))).)))
folding enthalpy [1]: -44.3 kcal/mol
Tm [2]: 55 °C

GGTCTACGAAAGTATACC (((.(((....))).)))
folding enthalpy [1]: -35.5 kcal/mol
Tm [2]: 42.2 °C

GTCATCGCGAAAGCGGAC (((..(((....))))))
folding enthalpy [1]: -11.1 kcal/mol
Tm [2]: 39.9 °C

GCACCGCGAAAGCGGAGC ((.((((....)))).))
folding enthalpy [1]: -16.4 kcal/mol
Tm [2]: 69 °C

GTTAGCGAAAGCTCAAC ((((((....))).)))
folding enthalpy [1]: -11.8 kcal/mol
Tm [2]: 32.7 °C

GGCGGTGGAAACACCGTC (.(((((....))))).)
folding enthalpy [1]: -23.9 kcal/mol
Tm [2]: 65.8 °C

GGGGACACGAAAGTGCCC (((..(((....))))))
folding enthalpy [1]: -20.5 kcal/mol
Tm [2]: 55.5 °C

GTGTGCGAAAGCAAACAC ((((((....)))..)))
folding enthalpy [1]: -24.1 kcal/mol
Tm [2]: 51.7 °C

GGATCTCGAAAGAGTTCC (((.(((....))).)))
folding enthalpy [1]: -27.5 kcal/mol
Tm [2]: 46.1 °C

GCTCCCGAAAGGGAAGC ((((((....))).)))
folding enthalpy [1]: -31.8 kcal/mol
Tm [2]: 59.3 °C

ATAGCGAAAGCTAT (((((....)))))
folding enthalpy [1]: -15.9 kcal/mol
Tm [2]: 54 °C

GCCGTGCGAAAGCATTGC ((..(((....)))..))
folding enthalpy [1]: -12.6 kcal/mol
Tm [2]: 43.2 °C

GCGGTCAGCCGC ((((....))))
folding enthalpy [1]: -27.7 kcal/mol
Tm [2]: 57.4 °C

GGTATCGAAAGATCACC ((((((....))).)))
folding enthalpy [1]: -21.9 kcal/mol
Tm [2]: 35 °C

GCGAGGTCTCGC ((((....))))
folding enthalpy [1]: -22 kcal/mol
Tm [2]: 54.9 °C

GATCAAACTATTGATC ((((((....))))))
folding enthalpy [1]: -30.1 kcal/mol
Tm [2]: 40.3 °C

GACGCCGAAAGGCTCGTC ((((((....)))..)))
folding enthalpy [1]: -14.5 kcal/mol
Tm [2]: 50 °C

GATCCGATCACGGATC ((((((....))))))
folding enthalpy [1]: -40.6 kcal/mol
Tm [2]: 59.5 °C

GTCAGGTCGAAAGACGAC (((..(((....))))))
folding enthalpy [1]: -16.8 kcal/mol
Tm [2]: 43.1 °C

GGAATTGAAAAATTCC ((((((....))))))
folding enthalpy [1]: -28.9 kcal/mol
Tm [2]: 48 °C

GAGATAACGAAAGTTCTC (((..(((....))))))
folding enthalpy [1]: -20.8 kcal/mol
Tm [2]: 30.7 °C

GATCTATTATAGATC ((((((...))))))
folding enthalpy [1]: -33.4 kcal/mol
Tm [2]: 41.9 °C

GCATTGCGAAAGCAGCGC ((..(((....)))..))
folding enthalpy [1]: -16.1 kcal/mol
Tm [2]: 54.9 °C

GCGTCTCCGAAAGGACGC (((..(((....))))))
folding enthalpy [1]: -33.1 kcal/mol
Tm [2]: 56.8 °C

GGTATTGGAAACAATGCC ((.((((....)))).))
folding enthalpy [1]: -37.1 kcal/mol
Tm [2]: 47.7 °C

GACACACGAAAGTGAGTC (((.(((....))).)))
folding enthalpy [1]: -31 kcal/mol
Tm [2]: 56.1 °C

GAGAGCGGAAACGTTCTC ((((.((....)).))))
folding enthalpy [1]: -34.6 kcal/mol
Tm [2]: 49.1 °C

GTGATCGAAAGATTTCAC ((((((....)))..)))
folding enthalpy [1]: -14.3 kcal/mol
Tm [2]: 27.6 °C

GGACCCGGAAACGGATCC (((.(((....))).)))
folding enthalpy [1]: -38.5 kcal/mol
Tm [2]: 49.8 °C

GCACCATCGAAAGATTGC (((..(((....))))))
folding enthalpy [1]: -20 kcal/mol
Tm [2]: 29.1 °C

GGGCAGTCGAAAGACCCC (((..(((....))))))
folding enthalpy [1]: -21.6 kcal/mol
Tm [2]: 41.7 °C

GATCTTTGATAAGATC ((((((....))))))
folding enthalpy [1]: -25.5 kcal/mol
Tm [2]: 42.6 °C

GCTCCAGGAAACTGGGGC ((.((((....)))).))
folding enthalpy [1]: -39.6 kcal/mol
Tm [2]: 57.6 °C

CGTGCGGAAACGCAAACG ((((((....)))..)))
folding enthalpy [1]: -19.9 kcal/mol
Tm [2]: 45.3 °C

GATCGTGCCAACGATC ((((((....))))))
folding enthalpy [1]: -29.7 kcal/mol
Tm [2]: 66.6 °C

GATCTCTAAAGAGATC ((((((....))))))
folding enthalpy [1]: -33.4 kcal/mol
Tm [2]: 51.4 °C

GCGGATGGAAACACCCGC ((((.((....)).))))
folding enthalpy [1]: -42.9 kcal/mol
Tm [2]: 53 °C

GTCATAGGAAACTATGGC (.(((((....))))).)
folding enthalpy [1]: -29.1 kcal/mol
Tm [2]: 44.6 °C

GAGATACGAAAGTAGCTC (((.(((....))).)))
folding enthalpy [1]: -40.8 kcal/mol
Tm [2]: 57.5 °C

TTTCCGAAAGGAAA (((((....)))))
folding enthalpy [1]: -19 kcal/mol
Tm [2]: 49.3 °C

GGAAGCGAAAGCTTTCC ((((((....))).)))
folding enthalpy [1]: -30.2 kcal/mol
Tm [2]: 50.1 °C

GATCAATTCTTTGATC ((((((....))))))
folding enthalpy [1]: -35.9 kcal/mol
Tm [2]: 47.8 °C

GATCCGTACTCGGATC ((((((....))))))
folding enthalpy [1]: -37.9 kcal/mol
Tm [2]: 58.7 °C

GAAGGCGAAAGCCCGTTC ((((((....)))..)))
folding enthalpy [1]: -12 kcal/mol
Tm [2]: 27.2 °C

GGGGACGAAAGTCGCCCC ((((((....)))..)))
folding enthalpy [1]: -11 kcal/mol
Tm [2]: 65.4 °C

GCCTTTCGAAAGAAGGC (((.(((....))))))
folding enthalpy [1]: -29.1 kcal/mol
Tm [2]: 50.4 °C

Source: the array DNA melting data of Ke et al. (doi:10.1101/2024.01.08.574731)
